Values after ≈ are worked out from the molar mass of the structure shown.

These results are taken from ChEMBL document CHEMBL4406834, “Phenylthiazoles with nitrogenous side chain: An approach to overcome molecular obesity” (Eur J Med Chem, 2019).

The test system of one data set is Staphylococcus aureus. The experiment in a line: Antibacterial activity against methicillin-resistant Staphylococcus aureus NRS384 USA300 after 18 to 20 hrs by broth microdilution assay. In kind it is functional. Put shortly:
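Broth microdilution per CLSI. Strains grown aerobically overnight on tryptone soy agar at 37 °C, adjusted to 0.5 McFarland, then diluted in cation-adjusted Mueller-Hinton broth to about 5 × 10^5 CFU/mL. Compounds (10 mg/mL DMSO stocks) serially diluted. Incubated aerobically at 37 °C for 18-20 h. MIC is the lowest concentration with no visible growth.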
(In general: Broth dilution looks for growth in wells or tubes with falling amounts of substance.)

Data set [1] in a line: Aqueous solubility of the compound in phosphate buffered saline assessed as concentration that produces no precipitate measured as OD at 540 nm. In kind it is physicochemical.
The subject of data set [2] is Escherichia coli. The experiment in a line: Bactericidal activity against TolC-deficient Escherichia coli JW55031. Type of data set: functional.
The subject of data set [3] is Pseudomonas aeruginosa. The experiment in a line: Bactericidal activity against Pseudomonas aeruginosa ATCC 15442. In kind it is functional.
For data set [4], the system named is Acinetobacter baumannii. The experiment in a line: Bactericidal activity against Acinetobacter baumannii ATCC 19606. Particulars: ATCC 19606 = CIP 70.34 = JCM 6841. In kind it is functional.
The test system of data set [5] is Pseudomonas aeruginosa. The experiment in a line: Bactericidal activity against Pseudomonas aeruginosa ATCC 27853. Type of data set: functional.
Data set [6] has as its system Pseudomonas aeruginosa. The experiment in a line: Antibacterial activity against Pseudomonas aeruginosa ATCC 27853. In kind it is functional.
The test system of data set [7] is Escherichia coli. Nature of the data set: Bactericidal activity against Escherichia coli BW25113. Type of data set: functional.
Data set [8] relates to Klebsiella pneumoniae. The experiment in a line: Bactericidal activity against Klebsiella pneumoniae BAA-1706. Type of data set: functional.
The test system of data set [9] is Escherichia coli. The experiment in a line: Antibacterial activity against Escherichia coli BW25113. In kind it is functional.
Data set [10] has as its system Klebsiella pneumoniae. Nature of the data set: Antibacterial activity against Klebsiella pneumoniae BAA-1706. Type of data set: functional.
Data set [11] relates to Acinetobacter baumannii. The experiment in a line: Antibacterial activity against Acinetobacter baumannii ATCC 19606. Type of data set: functional. To be noted: ATCC 19606 = CIP 70.34 = JCM 6841.
The test system of data set [12] is Escherichia coli. The experiment in a line: Antibacterial activity against Escherichia coli ATCC 25922. Type of data set: functional.
The subject of data set [13] is Escherichia coli. The experiment in a line: Antibacterial activity against TolC-deficient Escherichia coli JW55031. Type of data set: functional.
For data set [14], the system named is Pseudomonas aeruginosa. Nature of the data set: Antibacterial activity against Pseudomonas aeruginosa ATCC 15442. Type of data set: functional.
The subject of data set [15] is Escherichia coli. The experiment in a line: Bactericidal activity against Escherichia coli ATCC 25922. Type of data set: functional.

As a reminder, the MIC is the lowest concentration that inhibits growth of the organism. In turn, `C/C(=N\NC(=N)N)c1sc(-c2ccc(N3CCC(C)CC3)cc2)nc1C` gave an MIC with Staphylococcus aureus of 16 µg/mL (≈ 43.2 µM).
The kinetic solubility is the concentration staying in solution when a stock, usually in DMSO, is diluted into the medium. In the case of `C/C(=N\NC(=N)N)c1sc(-c2ccc(C3CCCCC3)cc2)nc1C`, the kinetic solubility in [1] was found to be 2.7 µM (≈ 0.96 µg/mL).
`C/C(=N\NC(=N)N)c1sc(-c2ccc(N3CCOCC3)cc2)nc1C`: the MIC against Staphylococcus aureus is greater than 128 µg/mL.
`C/C(=N\NC(=N)N)c1sc(-c2ccc(N3CCC(Br)CC3)cc2)nc1C`: in the data set on Staphylococcus aureus, the MIC was found to be 8 µg/mL (≈ 18.4 µM).
`C/C(=N\NC(=N)N)c1sc(-c2ccc(N3CCSCC3)cc2)nc1C` registered an MIC with Staphylococcus aureus of 32 µg/mL (≈ 85.4 µM).
`C/C(=N\NC(=N)N)c1sc(-c2ccc(N3CCCCC3C)cc2)nc1C` (stereo unspecified) gave an MIC with Staphylococcus aureus of 8 µg/mL (≈ 21.6 µM).
As a reminder, the MBC is the smallest concentration meeting the test's criterion for killing. High values mean weaker bactericidal potency, low ones greater bactericidal potency. Regarding GENTAMICIN, the MBC is less than 0.5 µg/mL with Escherichia coli [2]; 2 µg/mL in the data set with Pseudomonas aeruginosa [3]; 32 µg/mL against Acinetobacter baumannii [4]; 4 µg/mL in the data set on Pseudomonas aeruginosa [5]; less than 0.5 µg/mL against Escherichia coli [7]; 4 µg/mL in the data set with Klebsiella pneumoniae [8]. This molecule also registered an MBC against Escherichia coli [15] of 1 µg/mL. The minimum inhibitory concentration (MIC) against Pseudomonas aeruginosa [6] is 2 µg/mL; with Escherichia coli [9] it was less than 0.5 µg/mL; in the data set with Klebsiella pneumoniae [10], 4 µg/mL; in the data set on Acinetobacter baumannii [11] it was 32 µg/mL; with Escherichia coli [12], 1 µg/mL; against Escherichia coli [13], less than 0.5 µg/mL. The same molecule registered an MIC against Pseudomonas aeruginosa [14] of 2 µg/mL.
In the data set with Staphylococcus aureus, `C/C(=N\NC(=N)N)c1sc(-c2ccc(N3CCCCCC3)cc2)nc1C` showed an MIC greater than 128 µg/mL.
